Reference: ChEMBL document CHEMBL1158389, “Highly twisted adamantyl arotinoids: synthesis, antiproliferative effects and RXR transactivation profiles” (Eur J Med Chem, 2009)
Activity calls are given as the source filed them. No cut-off for these calls is given here.

Key:
[1] = biological target: T1, Retinoic acid receptor gamma (Homo sapiens) (UniProt P13631); test: Inhibition of transactivation activity of Gal4-LBD fused human RARgamma (178 to 454) transfected in atRA-stimulated african green monkey CV1 cells at 4 uM after 20 hrs by Dual-light chemiluminescent assay; settings: CV-1
T1 sequence (whole entry): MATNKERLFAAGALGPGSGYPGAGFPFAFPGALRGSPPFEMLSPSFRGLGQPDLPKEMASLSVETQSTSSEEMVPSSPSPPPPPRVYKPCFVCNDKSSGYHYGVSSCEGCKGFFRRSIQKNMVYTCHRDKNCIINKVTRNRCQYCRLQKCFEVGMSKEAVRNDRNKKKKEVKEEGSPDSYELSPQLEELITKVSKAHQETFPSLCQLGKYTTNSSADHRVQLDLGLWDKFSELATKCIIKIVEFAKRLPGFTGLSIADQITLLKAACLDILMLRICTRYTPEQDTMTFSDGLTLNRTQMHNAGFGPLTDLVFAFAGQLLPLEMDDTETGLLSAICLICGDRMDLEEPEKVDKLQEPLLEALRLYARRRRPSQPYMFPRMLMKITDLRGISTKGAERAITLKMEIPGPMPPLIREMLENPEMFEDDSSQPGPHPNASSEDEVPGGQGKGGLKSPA

BXPC-3 = test: Antiproliferative activity against human BxPC3 cells at 4 uM after 48 hrs by MTT assay; format: functional; settings: BXPC-3, 48 h
Procedure, shortened: (§1)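 Epithelial cancer lines came from ATCC and were seeded the day before in complete medium: PC-3, SkOV3 and A549 at 3,000/well; MiaPaCa-2 and BxPC-3 at 4,000; T-47D and MDA-MB-468 at 5,000. Medium was switched to 0.5% FBS just before exposure to 4 μM. Read-out was MTT (4 h, 37 °C), SDS/HCl solubilisation, A595 minus cell-free blank. Growth inhibition was taken versus DMSO (≤0.1% v/v) controls, ≥2 experiments in triplicate.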

A549 = test: Antiproliferative activity against human A549 cells at 4 uM after 72 hrs by MTT assay; format: functional; settings: A549, 72 h
Procedure, shortened: as §1

SK-OV-3 = test: Antiproliferative activity against human SKOV3 cells at 4 uM after 48 hrs by MTT assay; format: functional; settings: SK-OV-3, 48 h
Procedure, shortened: as §1

[2] = biological target: T2, Retinoic acid receptor RXR-alpha (Mus musculus, UniProt P28700); test: Transactivation of Gal4-LBD fused mouse RXRalpha (218 to 467) transfected in african green monkey CV1 cells assessed as luciferase activity at after 6 hrs by Dual-light chemiluminescent assay; format: cell-based, CV-1
T2 sequence (P28700 whole entry): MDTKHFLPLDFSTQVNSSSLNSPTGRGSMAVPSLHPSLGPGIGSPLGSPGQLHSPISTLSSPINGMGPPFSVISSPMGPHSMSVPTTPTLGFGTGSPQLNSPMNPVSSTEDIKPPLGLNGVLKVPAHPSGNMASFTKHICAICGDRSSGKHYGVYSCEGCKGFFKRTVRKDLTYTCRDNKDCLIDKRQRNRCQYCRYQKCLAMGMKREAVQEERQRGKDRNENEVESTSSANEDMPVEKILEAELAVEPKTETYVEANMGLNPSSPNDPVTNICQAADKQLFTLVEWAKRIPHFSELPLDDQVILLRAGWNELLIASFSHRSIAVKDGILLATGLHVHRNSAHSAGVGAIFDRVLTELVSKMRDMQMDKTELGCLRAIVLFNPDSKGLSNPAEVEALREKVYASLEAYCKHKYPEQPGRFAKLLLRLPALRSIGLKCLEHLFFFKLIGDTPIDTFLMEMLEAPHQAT

[3] = biological target: T3, Retinoic acid receptor alpha (Homo sapiens) (UniProt P10276); test: Inhibition of transactivation activity of Gal4-LBD fused human RARalpha (156 to 454) transfected in atRA-stimulated african green monkey CV1 cells at 0.2 uM after 6 hrs by Dual-light chemiluminescent assay; format: cell-based; settings: CV-1, 0.2 uM
T3 sequence (whole entry): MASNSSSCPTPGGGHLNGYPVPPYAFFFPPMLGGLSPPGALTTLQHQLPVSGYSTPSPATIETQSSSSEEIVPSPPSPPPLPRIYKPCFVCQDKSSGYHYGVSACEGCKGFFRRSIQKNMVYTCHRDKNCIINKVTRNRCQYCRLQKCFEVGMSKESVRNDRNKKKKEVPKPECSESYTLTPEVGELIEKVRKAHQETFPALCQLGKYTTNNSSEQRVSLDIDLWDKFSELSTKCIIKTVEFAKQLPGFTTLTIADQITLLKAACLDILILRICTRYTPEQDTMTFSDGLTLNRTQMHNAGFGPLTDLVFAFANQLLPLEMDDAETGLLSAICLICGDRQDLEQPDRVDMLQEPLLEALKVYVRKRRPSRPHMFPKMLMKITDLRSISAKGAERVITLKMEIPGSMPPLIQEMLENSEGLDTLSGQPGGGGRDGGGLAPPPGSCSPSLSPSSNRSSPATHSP
Procedure, shortened: (§2)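 Gal4 DBD (1–147) was fused to hRARα (156–462) or hRARβ (169–448) LBD. CV-1 cells (20,000/well) were co-transfected with 10 ng Gal4-LBD, 100 ng UAS-luciferase and 25 ng β-gal vector. After 16 h the medium was replaced with medium containing 5% charcoal-treated FBS. Cells got atRA plus test compound at 10-, 40- or 200-fold excess (0.2, 0.8, 4 μM) for 6 h. Luciferase and β-galactosidase were read by chemiluminescence.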

[4] = biological target: T4, Retinoic acid receptor beta (Homo sapiens) (UniProt P10826); test: Inhibition of transactivation activity of Gal4-LBD fused human RARbeta (169 to 448) transfected in atRA-stimulated african green monkey CV1 cells at 4 uM after 6 hrs by Dual-light chemiluminescent assay; format: cell-based; settings: CV-1
T4 sequence (whole entry): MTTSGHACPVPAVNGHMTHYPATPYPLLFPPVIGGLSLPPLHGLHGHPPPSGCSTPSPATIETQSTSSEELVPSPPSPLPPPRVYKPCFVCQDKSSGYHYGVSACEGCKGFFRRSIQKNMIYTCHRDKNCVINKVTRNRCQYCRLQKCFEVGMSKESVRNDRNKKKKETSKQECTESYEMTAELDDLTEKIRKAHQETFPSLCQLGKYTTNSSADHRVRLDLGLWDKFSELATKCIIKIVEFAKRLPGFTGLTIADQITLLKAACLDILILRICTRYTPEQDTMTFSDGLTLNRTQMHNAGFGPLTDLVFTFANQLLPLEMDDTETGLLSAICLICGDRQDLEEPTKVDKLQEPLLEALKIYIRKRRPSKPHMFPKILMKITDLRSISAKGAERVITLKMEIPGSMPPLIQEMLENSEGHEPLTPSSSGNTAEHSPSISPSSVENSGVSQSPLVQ
Procedure, shortened: as §2

[5] = biological target: T3, Retinoic acid receptor alpha (Homo sapiens); test: Transactivation of Gal4-LBD fused human RARalpha (156 to 454) transfected in african green monkey CV1 cells assessed as luciferase activity at 2 uM after 6 hrs by Dual-light chemiluminescent assay; format: cell-based; settings: CV-1

| Activity [1] | EC50 [2] | inhibition [3] | Activity [4] | Activity [5] | Structure (SMILES) | inhibition at 4 µM (BXPC-3) | inhibition at 4 µM (A549) | inhibition at 4 µM (SK-OV-3) |
| --- | --- | --- | --- | --- | --- | --- | --- | --- |
| inactive | 1140 nM | inactive | inactive | inactive | COCCOCOc1cc(C)c(-c2ccc(CC(=O)O)cc2Cl)cc1C12CC3CC(CC(C3)C1)C2 | 14% | 7.9% | 19.1% |
| inactive | 667 nM | inactive | inactive | inactive | COCCOCOc1cc(C)c(-c2ccc3cc(C(=O)O)ccc3c2Cl)cc1C12CC3CC(CC(C3)C1)C2 | 70.2% | 88.1% | 71.2% |
